# Screening results deposited in PubChem by several laboratories.
# HSF1 activator: increases HSF-1 driven luciferase reporter signal; NIH3T3-HGL HSF-1 luciferase reporter, MG132, 8 h; 100% = twice DMSO control signal; activation, % at 9 µM; 300,000 compounds, 1.7% hits; AID 504408;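 active = mean replicate activation of at least 50% with a set share of replicates each reaching 50%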;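 note: 0% = median of the neutral control wells and 100% = twice that signal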
# HSF1 inhib: HSF1 inhibition. NIH3T3-HGL HSE-luciferase, MG132-induced, luminescence 8 h; active compounds read low. activity change, negative = inhibition, % at 7.5 µM (by protocol). 300,000 compounds, 0.77% hits;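 active = more than half of replicate wells show activity change below -50%, luminescence cut by over half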;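 note: luciferase reports HSF-1 transcriptional activity via heat shock element; 0% = median of DMSO wells and -100% = zero luminescence signal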
# CHT PAM: allosteric activators of human choline transporter CHT; 310,000 compounds, 0.49% hits; B-score at 10 µM; CHT-expressing cells, membrane potential dye, choline EC20; active compounds read high; LV-AA mutant CHT in HEK293 cells; AID 488977; Q9GZV3;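 active = initial fluorescence not abnormally high and integrated response B-score, plate-corrected, over 3 SD above library mean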
# Hep lipid drop: modulators of hepatic lipid droplet formation. AML12 mouse hepatocytes, oleate lipid droplets, BODIPY imaging. inhibition, % at 6.5 µM. 240,000 compounds, 0.4% hits. AID 1656;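 active = lipid droplet intensity inhibited by at least 50%, with more than 500 cells counted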
#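 Assay system: AML12 mouse liver cells | Compound: 6.5 µM single-point dosing | Schedule: Overnight exposure | Technique: Fluorescence imaging, 20x objective, two fields per well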
# PHOSPHO1 block: blocks human PHOSPHO1 phosphatase activity. Q8TCT1. inhibition, % at 13.3 µM. recombinant PHOSPHO1, absorbance phosphatase assay. 290,000 compounds, 1.1% hits; in the data active = inhibition above about 60%
# CHT inh: inhibitors of human choline transporter CHT | CHT-expressing cells, membrane potential dye, choline response; active compounds read low | 310,000 compounds, 0.86% hits | AID 488975 | B-score at 10 µM;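 active = B-score over 3 SD under the library average, and starting fluorescence ratio not unusually high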;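 note: choline stimulus applied at its EC90 after an EC20 pre-addition; B-score computed on integrated fluorescence ratio after choline addition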
# * hit, by the source's call; i = inactive; x = no result shown. A selection: hits, their analogues and other compounds. The true share with any hit is near 4.9%.
SMILES,HSF1 activator,HSF1 inhib,CHT PAM,Hep lipid drop,PHOSPHO1 block,CHT inh
CN(CCc1cnn(C)c1)C(=O)CCc1nnc(CCCc2ccccc2)o1,4.6,3.8,i,-4.9,39.5,i
CCC(NC(=S)NC1CCCCC1)c1ccccc1 (stereo not given),-89.6,-86.8*,i,-7.0,37.7,i
Clc1ccc(-c2ncc3ccccn23)cc1,63.1*,38.5,i,-11.2,51.1,i
COC(=O)c1ccccc1NC(=O)c1sc(=S)n(C)c1N,11.6,3.9,i,x,90.1*,i
Cc1nn2c(-c3ccc(F)cc3)ccnc2c1Cl,9.2,-1.3,i,-2.2,34.0,i
COc1cccc(CN2CCNC(=O)C2CC(=O)NCCn2nc(C)cc2C)c1OC (stereo not given),3.8,-7.5,i,37.4,-28.7,i
CN1CCN(C(=O)CN2C(=O)COc3ccc(S(=O)(=O)N4CCOCC4)cc32)CC1,-11.6,-6.2,i,2.0,34.1,i
CCOC(=O)c1sc(NC(=O)c2c(C)nn(Cc3ccccc3)c2C)cc1C,x,x,i,-0.3,0.1,i
COC(=O)C1=C(C(=O)OC)[C@@H]2N(C)c3ccccc3[C@@]23C[C@@H](C(=O)OC)N(C(=O)CC(C)C)C3=N1,-80.1,-74.9*,i,-3.0,26.5,i
Cc1ccc2nc(SCC(=O)N(CC(C)C)c3c(N)n(Cc4ccccc4)c(=O)[nH]c3=O)[nH]c2c1,-1.2,13.3,i,-9.6,21.4,i
Cc1cccc(C(=O)Nc2cccc(C(=O)N3CCOCC3)c2)c1,-42.3,-35.9,i,21.5,-9.0,i
COc1ccc(Cn2c(CCC(=O)Nc3ccc(C)cc3)nc3cccnc32)cc1,54.3*,29.2,i,-2.9,10.4,i
Cc1cccnc1Nc1nc(-c2ccccn2)cs1,350.0*,217.8,i,-95.2,-12.9,i
Cc1ccc(C(C)C)c(OCCCN2CC(C)OC(C)C2)c1 (stereo not given),-11.7,-4.2,i,-5.4,7.0,i
OCC1CCCN(C(=S)Nc2ccc(OC(F)F)cc2)C1 (stereo not given),16.0,8.7,i,-8.5,0.8,i
CCn1c(=O)cc(SCC(=O)N2CCN(c3ccccc3F)CC2)c2ccccc21,54.2*,16.5,i,x,23.6,i
Cc1ccccc1N=C1c2cc([N+](=O)[O-])ccc2-c2ncccc21,0.8,-1.7,9.66*,1.6,4.1,i
COc1ccc(C)cc1S(=O)(=O)N(C)CC(=O)N1CCC(C(N)=O)CC1,-4.4,-4.8,i,-12.5,54.3,i
CCCC(=O)Nc1ccc(C(=O)NNC(=O)c2ccccc2Br)cc1,-10.1,6.7,i,x,3.9,i
CCCCN(c1ccccc1)c1ncnc(N)c1[N+](=O)[O-],-55.5,-52.1*,i,x,-2.8,i
CC(NC(=O)c1ccccc1Br)C1CC2CCC1C2 (stereo not given),20.8,3.1,i,x,x,i
COc1ccc(C(=O)N/N=C/c2sc3ccccc3c2O)cc1,10.4,-2.7,i,-10.6,-11.7,i
Cc1c(OC(C)C(=O)NCc2ccncc2)ccc2c3c(c(=O)oc12)CCCC3 (stereo not given),3.4,-6.5,i,3.7,26.5,-4.99*
O=C(N/N=C/c1cn(-c2cccs2)nc1-c1ccccc1)c1ccccc1Cl,59.2*,22.2,i,14.0,0.2,i
CCOC(=O)CNC(=O)C1CCC(CNS(=O)(=O)c2cccc3nsnc23)CC1 (stereo not given),-9.4,-4.2,i,-2.7,64.9*,i
SMILES,HSF1 activator,HSF1 inhib,CHT PAM,Hep lipid drop,PHOSPHO1 block,CHT inh
COC(=O)C1=C(COc2ccccc2)NC(=O)NC1c1ccc(Cl)cc1 (stereo not given),53.1*,20.8,i,x,x,i
O=C(Nc1ccc(N2CCOCC2)c(Cl)c1)c1cc2ccccc2o1,55.2*,31.1,i,16.9,-11.6,i
COc1ccc2nc(NC(=O)C34CC5CC(CC(NC(C)=O)(C5)C3)C4)sc2c1,7.5,2.6,i,-2.0,27.6,i
Cc1cc(S(=O)(=O)c2ccc([N+](=O)[O-])cn2)ccc1Br,33.9,9.3,i,x,x,i
O=C1S/C(=C/c2ccc(N3CCOCC3)o2)C(=O)N1Cc1ccc(F)cc1,154.9*,102.9,i,x,-80.6,i
COc1ccc(OC)c(/C=N/NC(=O)C(=O)NCc2cccnc2)c1,9.8,-6.1,i,4.6,28.3,i
